IC50 data for 22 molecules are collected here from ChEMBL document CHEMBL1126671 (J Med Chem, 1993).

As a reminder, the IC50 is the concentration needed to halve the response being measured.

Experiment [1] addresses Protein kinase C, PKC; classical (Rattus norvegicus, UniProt P05696+P68403+P63319). Briefly: Inhibition of protein kinase C was evaluated as Inhibitory concentration. The experiment is classed as protein assay. A digest of the protocol: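 Rat brain PKC; procedure as in earlier work; triplicate points per assay; IC50 is the mean of at least two independent assays.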
Experiment [2] is described as follows: Inhibition of protein kinase A was evaluated as Inhibitory concentration. A digest of the protocol: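 PKA from bovine heart; procedure as in earlier work; triplicate points per assay; IC50 is the mean of at least two independent assays.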
The target in another experiment is Protein kinase C (PKC). Briefly: Inhibition of protein kinase C (PKC) of rat brain.
The nature of experiment [3]: (§1) Inhibition of rabbit muscle phosphorylase kinase (PhK). Further details: species or system Oryctolagus cuniculus. A digest of the protocol: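 Rabbit muscle phosphorylase kinase; procedure as in earlier work; triplicate points per assay; IC50 is the mean of at least two independent assays.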
Experiment [4] deals with Tyrosine-protein kinase Lck (Homo sapiens, UniProt P06239). Briefly: Inhibition of human p56 lck.
In experiment [5] the target is Proto-oncogene tyrosine-protein kinase Src (Homo sapiens, UniProt P12931). Briefly: Inhibition of human p60 c-src. The essentials:
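Human p60c-src (20 units) with angiotensin II substrate (60 µg), 10 µM [γ-32P]ATP, 10 mM MgCl2, in 50 mM HEPES, 0.1 mM EDTA, 0.015% Brij 35, pH 7.5; final DMSO 10%. Incubated 60 min at 30 °C, stopped with 40 mM EDTA. Aliquots spotted on phosphocellulose paper, washed with orthophosphoric acid, counted by liquid scintillation.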

Experiment [6] in a line: Antagonistic effect on allogenic mixed lymphocyte reaction. It counts as functional. A digest of the protocol: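 Allogeneic mixed lymphocyte reaction run by a published method; triplicate points per assay; IC50 is the mean of at least three independent assays.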
For a further experiment, the species on record is Homo sapiens. As to the kind of experiment: Inhibition of TPA-stimulated 47-kDa protein phosphorylation in platelets. It counts as functional. A digest of the protocol:
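Procedure as in earlier work; TPA-stimulated 47-kDa protein phosphorylation in platelets; triplicate points per assay; IC50 is the mean of at least three independent assays.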

For experiment [7], the target named is Protein kinase C, PKC; classical/novel. Briefly: Antagonistic effect on TPA-stimulated CD3 down-regulation in T-cells. The experiment is classed as functional. The essentials: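 Procedure as in earlier work; TPA-stimulated CD3 down-regulation in T-cells; triplicate points per assay; IC50 is the mean of at least two independent assays.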
A short description of experiment [8]: Inhibition of rat liver casein kinase II.
Experiment [9] in a line: Inhibition of human platelet protein kinase C (PKC).
The target of experiment [10] is cAMP-dependent protein kinase (PKA) (Homo sapiens, UniProt P22694+P17612+P22612). Briefly: Inhibition of human neutrophil protein kinase A (PKA). It counts as protein assay.
Experiment [11] can be described thus: Inhibition of human neutrophil protein kinase C (PKC).
Experiment [12] can be described thus: as §1. Further details: species or system Oryctolagus cuniculus. The source holds these as a separate data set.

Tyrosine-protein kinase Lck, sequence (P06239 whole entry): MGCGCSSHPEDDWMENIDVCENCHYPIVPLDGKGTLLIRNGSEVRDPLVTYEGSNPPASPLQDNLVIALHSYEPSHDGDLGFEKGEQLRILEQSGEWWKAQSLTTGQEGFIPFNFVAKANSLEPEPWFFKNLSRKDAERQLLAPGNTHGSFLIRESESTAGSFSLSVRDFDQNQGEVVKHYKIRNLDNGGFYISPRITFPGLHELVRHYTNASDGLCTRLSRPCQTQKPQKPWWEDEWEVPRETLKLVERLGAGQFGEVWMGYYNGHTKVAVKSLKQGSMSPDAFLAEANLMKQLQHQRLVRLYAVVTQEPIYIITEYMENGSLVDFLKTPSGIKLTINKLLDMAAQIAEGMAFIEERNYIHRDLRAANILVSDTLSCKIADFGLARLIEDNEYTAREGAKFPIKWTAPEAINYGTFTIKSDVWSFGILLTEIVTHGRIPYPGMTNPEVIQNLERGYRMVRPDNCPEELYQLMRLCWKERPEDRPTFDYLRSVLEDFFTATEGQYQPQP
Proto-oncogene tyrosine-protein kinase Src, sequence (P12931 2-536 limits assumed): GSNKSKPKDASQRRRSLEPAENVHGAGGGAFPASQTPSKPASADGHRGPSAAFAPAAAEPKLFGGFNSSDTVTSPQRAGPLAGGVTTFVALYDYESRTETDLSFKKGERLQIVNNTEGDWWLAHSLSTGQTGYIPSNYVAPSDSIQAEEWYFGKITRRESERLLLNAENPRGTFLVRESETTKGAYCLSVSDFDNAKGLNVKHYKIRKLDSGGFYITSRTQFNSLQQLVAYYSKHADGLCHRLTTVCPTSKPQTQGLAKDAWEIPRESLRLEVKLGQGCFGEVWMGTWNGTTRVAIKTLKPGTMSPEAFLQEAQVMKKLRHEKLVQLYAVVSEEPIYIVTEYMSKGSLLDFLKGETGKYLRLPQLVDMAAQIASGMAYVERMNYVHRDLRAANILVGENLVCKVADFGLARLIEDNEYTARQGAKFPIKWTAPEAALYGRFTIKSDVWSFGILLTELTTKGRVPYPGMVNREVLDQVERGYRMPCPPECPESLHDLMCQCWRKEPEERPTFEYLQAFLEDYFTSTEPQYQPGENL

`Cn1cc(C2=C(c3c4n(c5ccccc35)CC[C@@H](CN)C4)C(=O)NC2=O)c2ccccc21`: the IC50 in experiment [1] is 0.01 µM; in experiment [2], 0.9 µM.
The corresponding values for `Cn1cc(C2=C(c3c4n(c5ccccc35)CC(CN)CC4)C(=O)NC2=O)c2ccccc21` (stereo not drawn) are 0.015 µM and 1.1 µM.
On to `Cn1cc(C2=C(c3c4n(c5ccccc35)CCC(CN)C4)C(=O)NC2=O)c2ccccc21` (stereo not drawn), for which the IC50 at Protein kinase C (PKC) was 0.0076 µM; in experiment [3], 1.3 µM; in [4], greater than 100 µM; in experiment [5], greater than 100 µM; in experiment [6], 0.47 µM; in [1], 0.0076 µM. The IC50 in the experiment filed under Homo sapiens was 0.46 µM; in [7], 0.6 µM; in experiment [8] it was greater than 100 µM; in experiment [2], 2.8 µM; in experiment [9], 0.012 µM; in experiment [10] it was 1.2 µM. In experiment [11], it took 0.0048 µM to reach half-maximal inhibition (IC50).
Regarding `Cn1cc(C2=C(c3c4n(c5ccccc35)CCC(CCN)C4)C(=O)NC2=O)c2ccccc21` (stereo not drawn), the IC50 in experiment [1] was 0.047 µM; in experiment [2], 24 µM.
Regarding `Cn1cc(C2=C(c3cn(CCCN)c4ccccc34)C(=O)NC2=O)c2ccccc21`, the IC50 in experiment [1] was determined as 0.075 µM.
With `Cn1cc(C2=C(c3c4n(c5ccccc35)CCC(C[N+](C)(C)C)C4)C(=O)NC2=O)c2ccccc21` (stereo not drawn), the IC50 in experiment [1] came out at 0.049 µM; in experiment [2], 92.5 µM.
Consider `Cn1cc(C2=C(c3c4n(c5ccccc35)CCC(N)C4)C(=O)NC2=O)c2ccccc21` (stereo not drawn), for which the IC50 is 0.11 µM in [1] and 3.3 µM in experiment [2].
The corresponding values for `Cn1cc(C2=C(c3c4n(c5ccccc35)CCC(N)CC4)C(=O)NC2=O)c2ccccc21` (stereo not drawn) are 0.1 µM and 2.4 µM.
Take `Cn1cc(C2=C(c3c4n(c5ccccc35)CC[C@H](CN)C4)C(=O)NC2=O)c2ccccc21`: the IC50 in experiment [1] was 0.0041 µM; in experiment [2], 12.1 µM.
Consider `Cn1cc(C2=C(c3c4n(c5ccccc35)CC(N)CC4)C(=O)NC2=O)c2ccccc21` (stereo not drawn), for which the IC50 amounted to 0.135 µM in [1] and 4.1 µM in experiment [2].
The corresponding values for `Cn1cc(C2=C(c3c4n(c5ccccc35)CC(CN)CCC4)C(=O)NC2=O)c2ccccc21` (stereo not drawn) are 0.4 µM and 12.8 µM.
For `Cn1cc(C2=C(c3c4n(c5ccccc35)CC(CN)C4)C(=O)NC2=O)c2ccccc21` (stereo not drawn), in that order: 0.014 µM and 3.9 µM.
The corresponding values for `CNCC1CCn2c(c(C3=C(c4cn(C)c5ccccc45)C(=O)NC3=O)c3ccccc32)C1.Cl` (stereo not drawn) are 0.0098 µM and 4.8 µM.
On to `Cn1cc(C2=C(c3c4n(c5ccccc35)CCCC(CN)C4)C(=O)NC2=O)c2ccccc21` (stereo not drawn), for which the IC50 came out at 0.272 µM in experiment [1] and 34 µM in [2].
Take `Cn1cc(C2=C(c3c4n(c5ccccc35)CCC4)C(=O)NC2=O)c2ccccc21`: the figures for the IC50 in experiment [1] and in experiment [2] were 0.21 µM and 68 µM, respectively.
For `Cn1cc(C2=C(c3c4n(c5ccccc35)CCCCC4)C(=O)NC2=O)c2ccccc21`, in that order: 0.45 µM and greater than 100 µM.
In the case of `Cn1cc(C2=C(c3c4n(c5ccccc35)CCC(CN)CC4)C(=O)NC2=O)c2ccccc21` (stereo not drawn), the concentration for half-maximal inhibition (IC50) in experiment [1] came out at 0.0165 µM; in experiment [2], 2.6 µM.
The corresponding values for `Cl.Cn1cc(C2=C(c3c4n(c5ccccc35)CC(CCN)CC4)C(=O)NC2=O)c2ccccc21` (stereo not drawn) are 0.023 µM and 4.5 µM.
Turning to `CN(C)CC1CCn2c(c(C3=C(c4cn(C)c5ccccc45)C(=O)NC3=O)c3ccccc32)C1.Cl` (stereo not drawn), the IC50 against Protein kinase C (PKC) was 0.042 µM; in [4] it was greater than 100 µM; in [5], greater than 100 µM; in experiment [6], 0.54 µM; in [12], 1.1 µM; in experiment [1] it was 0.042 µM. Besides, the IC50 in the experiment listed under Homo sapiens was 0.95 µM; in experiment [8], greater than 100 µM; in experiment [2] it was 8.6 µM; in [9], 0.045 µM; in experiment [10], 5.9 µM; in [11] it was 0.032 µM.
With `Cn1cc(C2=C(c3c4n(c5ccccc35)CCCC4)C(=O)NC2=O)c2ccccc21`, the IC50 was found to be 0.155 µM in experiment [1] and 23 µM in experiment [2].
Consider `CN[C@@H]1C[C@H]2O[C@@](C)([C@@H]1OC)n1c3ccccc3c3c4c(c5c6ccccc6n2c5c31)C(=O)NC4` [STAUROSPORINE], for which the midpoint of inhibition in experiment [11], the IC50, lay at 0.0025 µM.
Take `Cn1cc(C2=C(c3c4n(c5ccccc35)CCNC4)C(=O)NC2=O)c2ccccc21`: the IC50 in experiment [1] came out at 0.54 µM; in experiment [2] it was 3.2 µM.
